# A selection: hits, their analogues and other compounds. The true share with any hit is near 2.1%.
# HTR2A ag = mouse HTR2A agonism via beta-arrestin recruitment; CHO-K1 mHTR2A beta-arrestin complementation, luminescence; percent of 30 µM serotonin response; activation, % at 7.6 µM; P35363; 360,000 compounds, 0.66% hits;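 active means activation above a run cutoff, the mean activation of all tested compounds plus 3 SD, cut at about 14% in these data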;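 further: 0% = plate median of compound wells and 100% = 30 µM serotonin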
# APJ antag = antagonists of human APJ apelin receptor | 330,000 compounds, 0.32% hits | inhibition, % at 20 µM | AID 2521 | P35414 | CHO-K1 APJ beta-arrestin complementation, luminescence;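 active means inhibition above about 40% at 20 µM, limit read from the data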;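 further: cells challenged with 10 nM apelin-13 agonist together with compound; plate controls were apelin-13 plus DMSO wells for no effect and DMSO wells lacking apelin-13 for full effect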
# Target sequence (P35414 whole entry, looked up): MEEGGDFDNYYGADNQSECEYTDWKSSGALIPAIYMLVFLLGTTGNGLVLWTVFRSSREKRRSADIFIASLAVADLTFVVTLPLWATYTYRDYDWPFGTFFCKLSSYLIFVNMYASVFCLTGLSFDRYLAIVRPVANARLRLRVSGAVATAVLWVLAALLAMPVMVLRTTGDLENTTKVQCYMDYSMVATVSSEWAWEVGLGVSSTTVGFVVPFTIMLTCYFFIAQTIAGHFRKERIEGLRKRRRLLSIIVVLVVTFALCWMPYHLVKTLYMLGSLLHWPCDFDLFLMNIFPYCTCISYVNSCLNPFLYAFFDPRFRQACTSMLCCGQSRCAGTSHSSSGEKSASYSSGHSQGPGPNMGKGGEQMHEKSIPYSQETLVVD
# APJ ag = activates the human apelin receptor APJ. P35414. activation, % at 20 µM. CHO-K1 APJ PathHunter beta-arrestin, luminescence; 0% DMSO wells, 100% apelin. AID 2520. 330,000 compounds, 0.11% hits;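 active means activation more than six SD over the plate average, tested at 20 µM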;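 further: 0% = DMSO alone and 100% = apelin-13 at 10 nM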
#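 Incubation: overnight seeding, 90 min compound at 25 °C, 1 h detection; test system: PathHunter CHO-K1 APJ (AGTRL-1) beta-arrestin reporter cells; amount: 1000 cells/well; doses: one dose, 20 µM compound, 1% DMSO; measured by: beta-gal luminescence; measure: agonist-driven arrestin binding to APJ; benchmarks: negative DMSO alone, positive Apelin-13 at 10 nM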
# CCR6 antagonist = CCR6 (human) receptor antagonism | inhibition, % at 20 µM | CHO-K1 CCR6 PathHunter beta-arrestin, luminescence, CCL20-stimulated | 340,000 compounds, 0.49% hits;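 active means compounds whose inhibition of the agonist-driven luminescence signal at 20 µM reaches about 50%, limit read from the data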;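 further: cells stimulated with CCL20 at 14 nM final; plate controls were DMSO with CCL20 for no effect and DMSO without agonist for full effect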
# EBI2 antag = blocks human EBI2 receptor beta-arrestin signaling; P32249; EBI2 beta-arrestin recruitment, luminescence, 7a,25-OHC stimulated; inhibition, % at 5 µM; 360,000 compounds, 0.81% hits; in the data active means inhibition above about 38%;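 further: enzyme fragment complementation signal reports receptor beta-arrestin coupling in cells; 0% = agonist plus DMSO wells and 100% = wells without agonist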
# CXCR6 block = blocks human CXCR6 beta-arrestin recruitment; AID 602244; 360,000 compounds, 0.36% hits; CHO-K1 PathHunter CXCR6 beta-arrestin, luminescence; inhibition, % at 20 µM; O00574; in the data active means inhibition above about 34%, passing the limit was not always enough;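 further: antagonist mode with CXCL16 agonist at 10 nM final; 0% = 10 nM CXCL16 with DMSO and 100% = unstimulated wells without agonist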
# EBI2 antag conf = EBI2 (human) antagonism, single concentration confirmation; EBI2 beta-arrestin luminescence, 7a,25-OHC antagonism; inhibition, % at 5 µM; 2,400 compounds, 29% hits; shares compounds with EBI2 antag;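 active means inhibition of at least 50%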
# EBI2 agonist = counter-screen for EBI2 antagonists: EBI2 agonist activity | shares compounds with EBI2 antag | EBI2-expressing cells, agonist mode, luminescence, 60 min; 0% vehicle, 100% 7α,25-dihydroxycholesterol control | activation, % at 5 µM | 2,400 tested, under 10 active | AID 652000;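 active means activation of at least 50%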
# bGal counter = inhibits E. coli beta-galactosidase, counter-screen for EBI2 antagonists; purified beta-galactosidase, luminescent Galacton Star, 15 min; inhibition, % at 5 µM; 2,400 compounds, 1% hits; AID 652176; shares compounds with EBI2 antag;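 active means replicate-average signal at least 3 plate SD below neutral wells, shown as high inhibition, flagging enzyme-inhibiting false positives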;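 further: 0% = DMSO wells with enzyme and 100% = wells lacking enzyme; higher means stronger loss of beta-gal luminescence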
# Numbers without * were called inactive; nt = no result given.
SMILES,HTR2A ag,APJ antag,APJ ag,CCR6 antagonist,EBI2 antag,CXCR6 block,EBI2 antag conf,EBI2 agonist,bGal counter
Cc1ccc(NC(=O)N2CCN(C/C=C/c3ccccc3)CC2)cc1,-3,-2,1,5,45*,1,17,2,4
Cc1nc(SC(C)C(=O)c2c(N)n(C)c(=O)n(C)c2=O)c2c(C)c(C)sc2n1 (stereo unspecified),-8,6,-2,0,47*,5,51*,-1,7
Clc1ccc(-c2nnnn2-c2ccc(Cl)c(Cl)c2)cc1Cl,-3,27,-4,20,49*,13,17,-2,-11
CCOc1ccc(S(=O)(=O)NCCC(=O)OC(C)C(=O)N2CCc3ccccc32)cc1 (stereo unspecified),0,-6,0,3,-13,-21,nt,nt,nt
O=C(NC(=S)Nc1cccc(NC(=S)NC(=O)c2ccccc2)c1)c1ccccc1,-6,nt,nt,39,-1,21,nt,nt,nt
CCc1ccccc1NC(=O)CN1CCN(C(=O)C2CCN(C(=O)/C=C/c3ccccc3)CC2)CC1,3,6,0,7,77*,-1,52*,1,1
O=C(c1ccc(-n2cccn2)cc1)N1CCN(c2ncccc2C(F)(F)F)CC1,-3,-2,0,16,87*,-3,80*,0,7
CCOc1ccc(-c2nc(N)ncc2Oc2cccc(OC)c2)c(O)c1,9,1,-1,-3,47*,2,38,2,4
O=C(Nc1cnn(Cc2ccc(Cl)c(Cl)c2)c1)C12CC3CC(CC(C3)C1)C2,-5,-3,-3,7,42*,-12,32,1,4
COc1ccc(NC(=O)c2ccc(Cl)cc2)c[n+]1[O-],4,nt,nt,-4,-1,-3,nt,nt,nt
O=C(/C=C/c1cccs1)N1CCN(c2ccccc2F)CC1,-5,-19,-3,4,50*,8,52*,0,7
CCCn1c(SCc2nc(-c3cccs3)no2)nnc1-c1ccncc1,3,11,2,0,4,3,nt,nt,nt
CCC(NC(=O)Cc1c(C)c2c(cc(C)c3c(C)c(C)oc32)oc1=O)C(=O)O (stereo unspecified),6,19,-1,5,-10,4,nt,nt,nt
Cc1ccc([N+](=O)[O-])cc1N(CC(=O)Nc1ccc(S(=O)(=O)Nc2cccc(C(F)(F)F)c2)cc1)S(C)(=O)=O,-9,-15,0,5,84*,-9,65*,1,4
CCN1/C(=C2/OC(=S)N(C)C2=O)Sc2ccccc21,-2,nt,nt,6,-8,-10,nt,nt,nt
O=c1n(-c2ccc(Br)cc2)cnn1-c1ncccc1[N+](=O)[O-],-2,-9,-3,1,-5,-9,nt,nt,nt
CCOC(=O)[C@]12CCC=C1N(Cc1ccc(Cl)cc1Cl)C(=O)[C@H](CC(=O)NCCCN1CCCC1=O)C2,3,nt,nt,nt,-9,-4,nt,nt,nt
CCOc1ccc(CCN2C(=S)N([C@@H](CC(C)C)CN3CCC[C@@H]3CN3C(=S)NC[C@@H]3CC(C)C)C[C@@H]2Cc2ccc(O)cc2)cc1,-4,nt,nt,nt,47*,10,23,0,4
Cc1cc(NC(=O)c2ccc([N+](=O)[O-])cc2Cl)no1,4,-27,0,-4,-10,-24,nt,nt,nt
O=C(NCCc1c[nH]c2ccccc12)c1ccc(Cl)cc1,-3,0,1,9,60*,5,34,-1,-7
CC(CCc1ccccc1)NCc1ccc(Cl)cc1Cl (stereo unspecified),3,7,-1,10,62*,-4,32,1,2
